Source: ChEMBL document CHEMBL4038333, “Nonacidic Farnesoid X Receptor Modulators” (J Med Chem, 2017)
In brackets after ≈: the same amount, converted by molar mass. Activity calls are given as the source filed them. The calls are words filed in the database; no cut-off is given here.

Tests used:
[1] = target: Oxysterols receptor LXR-beta (Homo sapiens) (UniProt P55055); test: Transactivation of GAL4-tagged human LXRbeta ligand binding domain expressed in HEK293T cells at 1 uM after 12 to 14 hrs by dual-glo luciferase reporter gene assay; assay type: cell-based; conditions: HEK-293T
In short: (§1)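 Run as a selectivity screen against each listed receptor (14 nuclear receptors plus TGR5), in both agonist and antagonist modes. Test concentration was 1 µM, with n = 3.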

[2] = target: Retinoic acid receptor gamma (Homo sapiens) (UniProt P13631); test: Antagonist activity at GAL4-tagged human RARgamma isoform 1 ligand binding domain (179 to 454 residues) expressed in HEK293T cells at 1 uM after 12 to 14 hrs by dual-glo luciferase reporter gene assay; assay type: cell-based; conditions: HEK-293T; in short: as §1
[3] = Aqueous solubility of compound; assay type: physicochemical; conditions: buffer
[4] = target: T1, Bile acid receptor (Homo sapiens) (UniProt Q96RI1); test: Modulation of FXR in human HepG2 cells assessed as suppression of SREBP1c mRNA expression at 10 nM by qRT-PCR analysis; assay type: cell-based
T1 sequence (whole entry): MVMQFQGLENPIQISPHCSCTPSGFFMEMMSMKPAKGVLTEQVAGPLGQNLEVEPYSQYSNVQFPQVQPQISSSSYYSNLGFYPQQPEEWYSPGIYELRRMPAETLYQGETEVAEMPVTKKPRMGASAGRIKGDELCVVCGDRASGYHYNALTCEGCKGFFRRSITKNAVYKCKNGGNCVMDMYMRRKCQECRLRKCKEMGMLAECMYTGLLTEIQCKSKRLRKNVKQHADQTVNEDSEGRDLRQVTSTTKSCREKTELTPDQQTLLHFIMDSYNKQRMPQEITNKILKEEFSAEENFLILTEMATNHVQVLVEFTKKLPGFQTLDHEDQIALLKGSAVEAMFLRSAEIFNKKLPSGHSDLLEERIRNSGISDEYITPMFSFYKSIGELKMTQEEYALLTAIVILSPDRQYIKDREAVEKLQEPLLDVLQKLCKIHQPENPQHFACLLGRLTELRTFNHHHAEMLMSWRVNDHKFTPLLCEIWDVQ
In short: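 HepG2 hepatocarcinoma cells were incubated with the compound at 10 nM. FXR target-gene mRNA was quantified by qRT-PCR (n = 3), with significance at p < 0.05, 0.01 and 0.001.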

[5] = Half life in human HepG2 cells by HPLC analysis; assay type: ADME, cell-based
[6] = test system: HeLa; test: Selectivity ratio for human FXR expressed in human HeLa cells co-expressing BSEP over GAL4-tagged human RARbeta1 ligand binding domain (177 to 455 residues) expressed in HEK293T cells; assay type: cell-based
[7] = target: G-protein coupled bile acid receptor 1 (Homo sapiens) (UniProt Q8TDU6); test: Agonist activity at TGR5 (unknown origin) expressed in HEK293T cells at 1 uM after 12 to 14 hrs by dual-glo luciferase reporter gene assay; assay type: cell-based; in short: as §1
[8] = test system: HepG2; test: Cytotoxicity against human HepG2 cells up to 100 uM after 48 hrs by WST-1 assay; assay type: cell-based; conditions: hepg2, 48 h
[9] = test system: HeLa; test: Selectivity ratio for human FXR expressed in human HeLa cells co-expressing BSEP over GAL4-tagged human VDR isoform 1 ligand binding domain (119 to 427 residues) expressed in HEK293T cells; assay type: cell-based
[10] = test system: HeLa; test: Selectivity ratio for human FXR expressed in human HeLa cells co-expressing BSEP over TGR5 (unknown origin) expressed in HEK293T cells; assay type: cell-based
[11] = target: Peroxisome proliferator-activated receptor gamma (Homo sapiens) (UniProt P37231); test: Antagonist activity at GAL4-tagged human PPARgamma ligand binding domain expressed in HEK293T cells at 1 uM after 12 to 14 hrs by dual-glo luciferase reporter gene assay; assay type: cell-based; conditions: HEK-293T; in short: as §1
[12] = test system: HeLa; test: Selectivity ratio for human FXR expressed in human HeLa cells co-expressing BSEP over GAL4-tagged human LXRalpha ligand binding domain expressed in HEK293T cells; assay type: cell-based

Sequence of G-protein coupled bile acid receptor 1 (Homo sapiens) (Q8TDU6 whole entry): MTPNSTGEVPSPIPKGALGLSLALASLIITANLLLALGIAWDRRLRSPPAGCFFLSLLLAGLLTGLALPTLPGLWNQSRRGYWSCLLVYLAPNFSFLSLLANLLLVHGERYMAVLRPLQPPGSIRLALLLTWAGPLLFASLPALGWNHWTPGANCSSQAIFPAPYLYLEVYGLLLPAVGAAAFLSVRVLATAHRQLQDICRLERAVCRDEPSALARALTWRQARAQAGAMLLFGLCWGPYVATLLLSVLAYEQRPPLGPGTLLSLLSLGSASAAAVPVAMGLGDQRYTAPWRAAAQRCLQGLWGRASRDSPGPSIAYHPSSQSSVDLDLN
Sequence of Peroxisome proliferator-activated receptor gamma (Homo sapiens) (P37231 whole entry, the tested form may be a part): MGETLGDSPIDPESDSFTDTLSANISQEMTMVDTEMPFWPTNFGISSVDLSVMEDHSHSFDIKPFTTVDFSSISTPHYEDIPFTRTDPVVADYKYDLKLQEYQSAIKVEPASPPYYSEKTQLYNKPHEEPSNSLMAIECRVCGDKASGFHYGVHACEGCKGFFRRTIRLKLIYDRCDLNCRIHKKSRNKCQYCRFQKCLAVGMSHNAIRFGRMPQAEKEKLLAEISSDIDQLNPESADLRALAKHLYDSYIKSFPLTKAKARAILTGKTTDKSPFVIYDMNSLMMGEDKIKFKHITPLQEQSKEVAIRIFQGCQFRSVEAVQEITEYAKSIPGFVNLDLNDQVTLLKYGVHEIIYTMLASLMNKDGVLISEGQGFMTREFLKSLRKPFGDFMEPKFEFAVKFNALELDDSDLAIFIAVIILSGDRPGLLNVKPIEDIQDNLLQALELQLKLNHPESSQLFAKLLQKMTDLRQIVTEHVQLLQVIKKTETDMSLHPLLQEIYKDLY
Sequence of Retinoic acid receptor gamma (Homo sapiens) (P13631 whole entry, the tested form may be a part, canonical isoform): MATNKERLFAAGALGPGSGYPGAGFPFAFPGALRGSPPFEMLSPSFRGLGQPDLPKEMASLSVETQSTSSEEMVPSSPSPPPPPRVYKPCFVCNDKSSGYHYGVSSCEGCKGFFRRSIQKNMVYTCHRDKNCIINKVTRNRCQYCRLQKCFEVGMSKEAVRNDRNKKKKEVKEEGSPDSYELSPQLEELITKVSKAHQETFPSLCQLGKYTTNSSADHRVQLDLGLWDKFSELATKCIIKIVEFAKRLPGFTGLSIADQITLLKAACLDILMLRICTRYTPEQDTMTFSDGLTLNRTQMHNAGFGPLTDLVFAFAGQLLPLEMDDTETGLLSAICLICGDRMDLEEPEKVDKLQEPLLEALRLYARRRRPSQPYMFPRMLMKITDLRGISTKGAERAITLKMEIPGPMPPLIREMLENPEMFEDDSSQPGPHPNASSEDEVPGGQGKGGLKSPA
Sequence of Oxysterols receptor LXR-beta (Homo sapiens) (P55055 whole entry, the tested form may be a part): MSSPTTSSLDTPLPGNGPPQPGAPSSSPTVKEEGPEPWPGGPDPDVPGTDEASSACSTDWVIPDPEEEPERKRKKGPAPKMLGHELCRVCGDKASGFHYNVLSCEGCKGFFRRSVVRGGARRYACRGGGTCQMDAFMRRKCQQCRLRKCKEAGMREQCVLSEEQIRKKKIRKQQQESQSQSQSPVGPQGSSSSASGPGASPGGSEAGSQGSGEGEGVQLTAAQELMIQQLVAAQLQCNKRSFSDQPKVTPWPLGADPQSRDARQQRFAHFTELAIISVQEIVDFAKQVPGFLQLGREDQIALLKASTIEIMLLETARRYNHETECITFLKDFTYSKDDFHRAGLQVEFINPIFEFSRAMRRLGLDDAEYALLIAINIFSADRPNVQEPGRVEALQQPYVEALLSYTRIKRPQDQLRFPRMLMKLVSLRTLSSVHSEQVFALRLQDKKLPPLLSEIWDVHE

- Activity [1]: inactive
- inhibition [2]: inactive
- solubility [3]: 0.0637 µg/mL (≈ 0.16 µM)
- Activity [4]: Active
- half-life [5]: 1.5 to 2 h
- Activity [7]: inactive
- inhibition [11]: inactive
Structure (SMILES): COc1ccc(CNc2c(-c3cc(Cl)ccn3)nc3ccc(Cl)cn23)cc1
- Selectivity ratio [6]: 3000
- Activity [8]: Non-Toxic
- Selectivity ratio [9]: 3000
- Selectivity ratio [10]: 3000
- Selectivity ratio [12]: 3000
